This note sets out measurements from ChEMBL document CHEMBL1145801, “Inhibition of Cdc25 phosphatases by indolyldihydroxyquinones” (J Med Chem, 2003).

The target in test [1] is T1, M-phase inducer phosphatase 2 (Homo sapiens, UniProt P30305).
T1 sequence (P30305 whole entry): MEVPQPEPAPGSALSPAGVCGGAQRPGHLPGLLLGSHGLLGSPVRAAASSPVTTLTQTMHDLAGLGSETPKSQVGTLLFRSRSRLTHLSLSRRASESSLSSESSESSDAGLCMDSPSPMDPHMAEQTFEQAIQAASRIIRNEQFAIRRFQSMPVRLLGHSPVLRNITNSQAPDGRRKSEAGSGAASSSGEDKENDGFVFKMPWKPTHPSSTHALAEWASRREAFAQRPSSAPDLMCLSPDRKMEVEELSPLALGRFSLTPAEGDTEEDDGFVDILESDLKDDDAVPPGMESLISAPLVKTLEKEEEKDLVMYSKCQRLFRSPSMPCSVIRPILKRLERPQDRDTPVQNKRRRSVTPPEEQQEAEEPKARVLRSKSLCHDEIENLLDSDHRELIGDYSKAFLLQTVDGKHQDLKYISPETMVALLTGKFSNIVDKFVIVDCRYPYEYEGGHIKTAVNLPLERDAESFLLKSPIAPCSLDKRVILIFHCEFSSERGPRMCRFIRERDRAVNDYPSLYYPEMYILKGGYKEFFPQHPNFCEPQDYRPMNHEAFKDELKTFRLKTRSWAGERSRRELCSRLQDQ
In words: Eight point inhibitory concentration against Cell division cycle 25B was determined. The essentials:
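Cdc25B activity read by UV-vis at 477 nm as product formed from 3-O-methylfluorescein phosphate (mFP) at 50 μM (~5 × Km), time-dependent, initial-velocity conditions (2–5% turnover); eight inhibitor concentrations, IC50 fitted to eq 1. Each reaction compared with a simultaneous no-inhibitor control; selected compounds run in duplicate.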

For test [2], the target named is T2, M-phase inducer phosphatase 1 (Homo sapiens, UniProt P30304).
T2 sequence (P30304 whole entry): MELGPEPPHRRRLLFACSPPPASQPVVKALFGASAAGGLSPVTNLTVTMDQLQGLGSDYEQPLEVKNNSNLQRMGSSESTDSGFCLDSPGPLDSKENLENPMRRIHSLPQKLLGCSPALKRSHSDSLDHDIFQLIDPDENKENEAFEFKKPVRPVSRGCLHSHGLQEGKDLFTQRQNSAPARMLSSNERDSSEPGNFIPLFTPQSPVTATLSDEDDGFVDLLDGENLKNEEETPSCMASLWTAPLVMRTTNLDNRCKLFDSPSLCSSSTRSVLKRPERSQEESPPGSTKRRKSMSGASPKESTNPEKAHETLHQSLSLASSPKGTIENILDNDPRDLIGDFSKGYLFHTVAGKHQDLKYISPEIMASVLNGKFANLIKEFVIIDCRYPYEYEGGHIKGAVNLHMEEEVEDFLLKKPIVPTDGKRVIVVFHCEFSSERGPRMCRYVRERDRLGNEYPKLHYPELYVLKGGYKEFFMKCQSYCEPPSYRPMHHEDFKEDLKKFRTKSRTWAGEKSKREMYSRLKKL
Briefly: Eight point inhibitory concentration against Cell division cycle 25A was determined. The method, boiled down: (§1)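 Phosphatase activity measured with 3-O-methylfluorescein phosphate at 50 μM (~5 × Km), product formation followed at 477 nm by UV-vis under initial velocity conditions (2–5% turnover) in time-dependent assays. Eight inhibitor concentrations were used, and IC50 was obtained by fitting to a dose–response equation.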

Test [3] addresses T3, M-phase inducer phosphatase 3 (Homo sapiens) (UniProt P30307).
T3 sequence (whole entry): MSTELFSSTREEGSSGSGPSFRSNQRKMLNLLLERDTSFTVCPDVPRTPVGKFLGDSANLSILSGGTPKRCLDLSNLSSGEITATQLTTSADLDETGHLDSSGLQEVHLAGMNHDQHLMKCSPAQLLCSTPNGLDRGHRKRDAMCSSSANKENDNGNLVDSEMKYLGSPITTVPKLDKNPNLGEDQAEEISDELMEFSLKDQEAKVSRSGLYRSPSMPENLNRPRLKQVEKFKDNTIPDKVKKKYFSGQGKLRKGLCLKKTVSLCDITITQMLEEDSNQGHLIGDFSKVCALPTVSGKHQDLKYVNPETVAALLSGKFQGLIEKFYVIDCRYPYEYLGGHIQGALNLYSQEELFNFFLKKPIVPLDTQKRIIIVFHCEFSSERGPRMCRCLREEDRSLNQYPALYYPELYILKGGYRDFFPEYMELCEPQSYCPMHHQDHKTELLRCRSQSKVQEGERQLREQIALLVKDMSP
Briefly: Percent inhibition of cell division cycle 25 degree C at 50 uM. The method, boiled down: (§2)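 Single-point screen at 50 μM inhibitor against Cdc25A, Cdc25B or Cdc25C with 50 μM 3-O-methylfluorescein phosphate, product followed at 477 nm in time-dependent assays. Activity was compared with a simultaneous no-inhibitor control, and selected compounds were run in duplicate (average error ±7%).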

The target in test [4] is T4, M-phase inducer phosphatase 1 (Homo sapiens) (UniProt P30304).
T4 sequence (whole entry): T2 sequence (P30304 whole entry)
Briefly: Percent inhibition of cell division cycle 25A at 50 uM. The essentials: as §2

Test [5] addresses T5, M-phase inducer phosphatase 2 (Homo sapiens) (UniProt P30305).
T5 sequence (whole entry): T1 sequence (P30305 whole entry)
Briefly: Percent inhibition of cell division cycle 25B at 50 uM. The method, boiled down: as §2

The target in test [6] is T6, M-phase inducer phosphatase 3 (Homo sapiens, UniProt P30307).
T6 sequence (P30307 whole entry): T3 sequence (whole entry)
Briefly: Eight point inhibitory concentration against Cell division cycle 25 degree C was determined. The method, boiled down:
as §1

The target of test [7] is T1, M-phase inducer phosphatase 2. Briefly: Inhibitory constant of compound against Cell division cycle 25B was determined using mFP as a substrate.
The target is the same in test [8]. In words: Inhibitory concentration of compound against Cell division cycle 25B was determined using CDK2-p-TpY/Cyclin A as a substrate. The method, boiled down: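 Cdc25B dephosphorylation of 300 nM Cdk2-pTpY/CycA protein substrate was run in time-dependent assays at eight inhibitor concentrations to give IC50. Reactions were quenched with TCA, and bovine serum albumin carrier (1 mg/mL) was added only after the quench so that it was absent during inhibitor exposure.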

For `O=C1C=C(O)C(=O)C(c2c[nH]c3c(-c4ccccc4)cccc23)=C1O`, the half-maximal inhibitory concentration (IC50) – broadly, the concentration that gives 50% inhibition – was 2.5 µM in test [1], 2.5 µM in test [2] and 27 µM in test [6]. The inhibition (as a rule, the change of the read-out against control, counted positive when it falls) was 91% in test [3], 99% in test [4] and 92% in test [5].
As to `Cc1ccccc1Cc1cccc2c(C3=C(O)C(O)=CC(=O)C3=O)c[nH]c12`, the IC50 was found to be 1 µM in test [1], 1 µM in test [2] and 3.5 µM in test [6]. The inhibition was found to be 94% in test [3], 100% in test [4] and 97% in test [5].
For the compound `CC(C)=CCc1c(Cl)cc(Cl)c2c(C3=C(O)C(O)=CC(=O)C3=O)c[nH]c12`, the inhibitory constant (Ki) – broadly, a measure of affinity in units of concentration, obtained from inhibition or displacement – in test [7] was determined as 0.43 µM. Besides, the IC50 in test [1] was found to be 2.3 µM; in test [8], 8.6 µM; in test [2] it was 5 µM; in test [6] it was 8.8 µM.
With `CCCc1cccc2c(C3=C(O)C(O)=CC(=O)C3=O)c[nH]c12`, the IC50 in test [1] was 59 µM; in test [2], 4.2 µM; in test [6] it was > 50 µM. The inhibition in test [3] amounted to 79%; in test [4], 72%; in test [5], 23%.
As for `O=C1C=C(O)C(=O)C(c2c[nH]c3c(Cc4ccccc4)cccc23)=C1O`, the 50% inhibitory concentration (IC50) in test [1] was determined as 2.3 µM; in test [2], 2.3 µM; in test [6], 15 µM. The figures for the inhibition in test [3], in test [4] and in test [5] were 98%, 100% and 97%, respectively.
Turning to `O=C1C=C(O)C(=O)C(c2c[nH]c3cc(Cl)ccc23)=C1O`, the IC50 in test [1] was determined as 14 µM; in test [2], 4.2 µM; in test [6], 40 µM. For the same compound, the results for the inhibition in test [3], in test [4] and in test [5] were 81%, 100% and 92%, respectively.
In the case of `O=C1C=C(O)C(=O)C(c2c[nH]c3c(OCc4ccccc4)cccc23)=C1O`, the IC50 in test [1] came out at 4.2 µM; in test [2] it was 4.2 µM; in test [6], 6.9 µM. For the same compound, the inhibition came to 85% in test [3], 98% in test [4] and 97% in test [5].
In the case of `CC(C)(C)c1cccc2c(C3=C(O)C(O)=CC(=O)C3=O)c[nH]c12`, the figures for the IC50 in test [1], in test [2] and in test [6] were 7.2 µM, 7.2 µM and > 50 µM, respectively. Besides, the inhibition in test [3] is 37%; in test [4] it was 93%; in test [5] it was 33%.
Turning to `O=C1C=C(O)C(=O)C(c2c[nH]c3c2ccc2ccccc23)=C1O`, the IC50 in test [1] is 24 µM; in test [2], 2.5 µM; in test [6], 15 µM. Moreover, the inhibition in test [3] was 75%; in test [4], 99%; in test [5] it was 79%.
The compound `O=C1C=C(O)C(=O)C(c2c[nH]c3ccc(OCc4ccccc4)cc23)=C1O` had a 50% inhibitory concentration (IC50) in test [2] of 5.5 µM. In addition, the figures for the inhibition in test [3], in test [4] and in test [5] were 26%, 100% and 50%, respectively.
On to `CC(C)=CCC/C(C)=C/Cc1cccc2c(C3=C(O)C(O)=CC(=O)C3=O)c[nH]c12`, for which the IC50 came to 1 µM in test [2] and 10 µM in test [6]. Also, the inhibition in test [3] was 96%; in test [4] it was 86%; in test [5] it was 95%.
In the case of `O=C1C=C(O)C(=O)C(c2c[nH]c3cccc(Cl)c23)=C1O`, the IC50 was > 50 µM in test [1], 28 µM in test [2] and > 50 µM in test [6]. The inhibition in test [3] came to 0%; in test [4], 22%; in test [5], 21%.
As for `Cc1ccc2c(C3=C(O)C(O)=CC(=O)C3=O)c(C)[nH]c2c1`, the inhibition in test [3] was determined as 0%; in test [4], 0%; in test [5] it was 16%.
`O=C1/C(=N/CCc2cc(Br)c(O)c(Br)c2)C=C(O)c2cccnc21`: the figures for the IC50 in test [1], in test [2] and in test [6] were 35 µM, 15 µM and 35 µM, respectively.
Regarding `O=C1C=C(O)C(=O)C(c2c[nH]c3c(Br)cccc23)=C1O`, the inhibition in test [3] stood at 11%; in test [4] it was 11%; in test [5], 45%.
`Cc1cccc2[nH]cc(C3=C(O)C(O)=CC(=O)C3=O)c12`: the figures for the inhibition in test [3], in test [4] and in test [5] were 28%, 39% and 9%, respectively.
In the same order, the values of `O=C1C=C(O)C(=O)C(c2c[nH]c3ccc(F)cc23)=C1O` are 23%, 39% and 32%.
In the same order, the values of `COc1ccc2[nH]c(C)c(C3=C(O)C(O)=CC(=O)C3=O)c2c1` are 31%, 0% and 0%.
Consider `O=C1C=C(O)C(=O)C(c2c(C3CC3)[nH]c3ccccc23)=C1O`, for which the values for the IC50 in test [1], in test [2] and in test [6] were > 50 µM, 35 µM and > 50 µM, respectively. The results for the inhibition in test [3], in test [4] and in test [5] were 0%, 22% and 32%, respectively.
`O=C1C=C(O)C(=O)C(c2c[nH]c3ccc(Br)cc23)=C1O` returned an IC50 in test [2] of 5.8 µM. Also, the inhibition in test [3] stood at 26%; in test [4], 83%; in test [5], 55%.
As for `COc1cccc2[nH]cc(C3=C(O)C(O)=CC(=O)C3=O)c12`, the values for the inhibition in test [3], in test [4] and in test [5] were 19%, 40% and 21%, respectively.
As for `CC(C)c1[nH]c2ccccc2c1C1=C(O)C(O)=CC(=O)C1=O`, the inhibition in test [3] was found to be 0%; in test [4], 7%; in test [5], 13%.
With `CC(C)=CCc1c(Cl)ccc2c(C3=C(O)C(O)=CC(=O)C3=O)c[nH]c12`, the IC50 in test [1] amounted to 7.2 µM; in test [2], 4 µM; in test [6] it was 11 µM.
With `O=C1C=C(O)C(=O)C(c2c[nH]c3cccc(F)c23)=C1O`, the inhibition was 0% in test [3], 20% in test [4] and 5% in test [5].
Regarding `O=C1C=C(O)C(=O)C(c2c(-c3ccccc3)[nH]c3ccccc23)=C1O`, the inhibition in test [3] came out at 18%; in test [4], 40%; in test [5] it was 38%.
In the same order, the values of `O=C1C=C(O)C(=O)C(c2c[nH]c3cc(F)ccc23)=C1O` are 48%, 97% and 90%.
On the same counts, the results for `O=C1C=C(O)C(=O)C(c2c[nH]c3c(Cl)cccc23)=C1O` are 54%, 0% and 23%.
